In series [1] the test system is Sporobolomyces salmonicolor. As to the kind of experiment: Antimicrobial activity against Sporidiobolus salmonicolor 549 at 10 ug/ml after 24 hrs by Kirby-Bauer agar diffusion assay. Format: functional. As to conditions: Sporobolomyces salmonicolor, 549, 24 h; read-out: DIZ. A digest of the protocol: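 Control for the yeast: amphotericin B, 10 µg/mL in 10:1 DMSO:MeOH, 50 µL per 9 mm well in inoculated MHII agar (~5×10³ CFU/mL). Incubated at 37 °C for 24 h; growth-inhibition zone diameter measured in mm.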
(A growth-free zone around the sample is the usual read-out of agar diffusion tests.)

Series [2] relates to Micrococcus luteus. As to the kind of experiment: Antimicrobial activity against Micrococcus luteus ATCC 10240 assessed after 18 hrs by broth microdilution method. Format: functional. The settings on record: ATCC 10240, 18 h. The essentials: (§1)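 CLSI broth microdilution in cation-adjusted MHII broth. 20 mM DMSO stocks were diluted to 512 µM, then serially 2-fold, giving final 128–0.0625 µM with 5×10⁵ CFU/mL inoculum. Incubated 18 h at 37 °C. MIC90 was the lowest concentration giving 90% inhibition by visual turbidity versus DMSO wells. Run in triplicate.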
On the technique in general: In broth dilution the organism is exposed to a series of concentrations in liquid medium.

The test system of series [3] is Bacillus subtilis. As to the kind of experiment: Antimicrobial activity against Bacillus subtilis ATCC 6633 after 24 hrs by Kirby-Bauer agar diffusion assay. Format: functional. A digest of the protocol:
(§2)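 Modified Kirby-Bauer well diffusion. Overnight LB cultures (18–24 h) were standardized in 0.9% saline to 0.5 McFarland and mixed into melted MHII agar at 47–50 °C, giving ~5×10³ CFU/mL. 9 mm wells received 50 µL of 2.0 mM compound in 10:1 MeOH:DMSO. Plates were incubated 24 h at 37 °C, then growth-inhibition zone diameter was measured (mm) by caliper.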

Series [4] concerns Enterococcus faecalis. As to the kind of experiment: Antimicrobial activity against vancomycin-resistant Enterococcus faecalis 1528 after 24 hrs by Kirby-Bauer agar diffusion assay. Format: functional. A digest of the protocol: (§3)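 Overnight LB cultures (18–24 h) adjusted to a 0.5 McFarland standard (1.5×10^6 CFU/mL in 0.9% saline), then 0.1 mL mixed into 34 mL molten MHII agar at 47–50 °C (~5×10^3 CFU/mL). 50 µL of 2.0 mM compound in 10:1 MeOH:DMSO placed in 9 mm wells. Incubated at 37 °C for 24 h; inhibition zone diameter (mm) measured by caliper.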

The test system of series [5] is Staphylococcus aureus. Nature of the series: Antimicrobial activity against Staphylococcus aureus SG511 after 24 hrs by Kirby-Bauer agar diffusion assay. Format: functional. A digest of the protocol:
as §2

Series [6] deals with Enterococcus faecalis. Nature of the series: Antimicrobial activity against Enterococcus faecalis ATCC 49532 assessed after 18 hrs by broth microdilution method. Format: functional. The settings on record: ATCC 49532, 18 h. The essentials:
as §1

Series [7] deals with Enterococcus faecalis. As to the kind of experiment: Antimicrobial activity against Enterococcus faecalis ATCC 49532 after 24 hrs by Kirby-Bauer agar diffusion assay. Format: functional. A digest of the protocol: as §2
Series [8] has as its system Sporobolomyces salmonicolor. Nature of the series: Antimicrobial activity against Sporidiobolus salmonicolor 549 after 24 hrs by Kirby-Bauer agar diffusion assay. Format: functional. A digest of the protocol: as §2
Series [9] deals with Escherichia coli. As to the kind of experiment: Antimicrobial activity against Escherichia coli DC2 after 24 hrs by Kirby-Bauer agar diffusion assay. Format: functional. A digest of the protocol: as §2
A further series relates to HeLa. Nature of the series: Cytotoxicity against human HeLa cells. Format: cell-based.
Series [10] concerns Staphylococcus aureus. As to the kind of experiment: Antimicrobial activity against Staphylococcus aureus SG511 assessed after 18 hrs by broth microdilution method. Format: functional. As to conditions: SG511, 18 h. The essentials:
as §1

Series [11] deals with Escherichia coli. As to the kind of experiment: Antimicrobial activity against Escherichia coli DC0 after 24 hrs by Kirby-Bauer agar diffusion assay. Format: functional. The essentials:
as §2

Another series relates to PC-3. As to the kind of experiment: Cytotoxicity against human PC3 cells. Format: cell-based.
The test system of series [12] is Pseudomonas aeruginosa. Nature of the series: Antimicrobial activity against Pseudomonas aeruginosa 799/WT after 24 hrs by Kirby-Bauer agar diffusion assay. Format: functional. The essentials:
as §2

In series [13] the test system is Mycolicibacterium vaccae. As to the kind of experiment: Antimicrobial activity against Mycobacterium vaccae IMET 10670 after 24 hrs by Kirby-Bauer agar diffusion assay. Format: functional. A digest of the protocol:
as §2

The subject of another series is MCF7. As to the kind of experiment: Cytotoxicity against human MCF7 cells. Format: cell-based.
Series [14] deals with Staphylococcus aureus. Nature of the series: Antimicrobial activity against methicillin-resistant Staphylococcus aureus 134/94 after 24 hrs by Kirby-Bauer agar diffusion assay. Format: functional. The essentials:
as §3

The subject of series [15] is Pseudomonas aeruginosa. Nature of the series: Antimicrobial activity against Pseudomonas aeruginosa 799/61 after 24 hrs by Kirby-Bauer agar diffusion assay. Format: functional. The essentials:
as §2

The test system of series [16] is Micrococcus luteus. Nature of the series: Antimicrobial activity against Micrococcus luteus ATCC 10240 after 24 hrs by Kirby-Bauer agar diffusion assay. Format: functional. A digest of the protocol: as §2
In series [17] the test system is Enterococcus faecalis. As to the kind of experiment: microbe, parasite or virus in culture. As to conditions: Enterococcus faecalis, 1528, 24 h, read-out: DIZ.
The subject of series [18] is Staphylococcus aureus. As to the kind of experiment: microbe, parasite or virus in culture. As to conditions: 134/94, 24 h, read-out: DIZ.
Series [19] has as its system Bacillus subtilis. Nature of the series: microbe, parasite or virus in culture. The settings on record: ATCC 6633, 24 h, read-out: DIZ.
For series [20], the system named is Escherichia coli. As to the kind of experiment: Antimicrobial activity against Escherichia coli DC2 at 5 ug/ml after 24 hrs by Kirby-Bauer agar diffusion assay. As to conditions: DC2, 24 h, read-out: DIZ.
The test system of series [21] is Mycolicibacterium vaccae. Nature of the series: Antimicrobial activity against Mycobacterium vaccae IMET 10670 at 5 ug/ml after 24 hrs by Kirby-Bauer agar diffusion assay. Format: functional. The settings on record: IMET 10670, 24 h, read-out: DIZ. The essentials: (§4)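 Ciprofloxacin control, 5 µg/mL in water, 50 µL per 9 mm well in MHII agar seeded with ~5×10³ CFU/mL (saline suspension standardized to 0.5 McFarland from an overnight LB culture). Incubated at 37 °C for 24 h; inhibition zone diameter read in mm.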

For series [22], the system named is Pseudomonas aeruginosa. Nature of the series: microbe, parasite or virus in culture. As to conditions: 799/WT, 24 h, read-out: DIZ.
The test system of series [23] is Pseudomonas aeruginosa. As to the kind of experiment: microbe, parasite or virus in culture. The settings on record: 799/61, 24 h, read-out: DIZ.
Series [24] has as its system Enterococcus faecalis. Nature of the series: microbe, parasite or virus in culture. As to conditions: ATCC 49532, 24 h, read-out: DIZ.
Series [25] concerns Staphylococcus aureus. Nature of the series: Antimicrobial activity against Staphylococcus aureus SG511 at 5 ug/ml after 24 hrs by Kirby-Bauer agar diffusion assay. The settings on record: SG511, 24 h, read-out: DIZ.
Series [26] relates to Escherichia coli. As to the kind of experiment: Antimicrobial activity against Escherichia coli DC0 at 5 ug/ml after 24 hrs by Kirby-Bauer agar diffusion assay. As to conditions: DC0, 24 h, read-out: DIZ.
Series [27] concerns Micrococcus luteus. As to the kind of experiment: Antimicrobial activity against Micrococcus luteus ATCC 10240 at 5 ug/ml after 24 hrs by Kirby-Bauer agar diffusion assay. The settings on record: ATCC 10240, 24 h, read-out: DIZ. Format: functional. A digest of the protocol: as §4

Converted amounts (≈) assume the structure as drawn.

On to `C[C@@H]1[C@H](O)[C@@H](C)/C=C/C=C/C=C/C=C/C=C/C=C/C=C/[C@H](O[C@@H]2O[C@H](C)[C@@H](O)[C@H](N)[C@@H]2O)C[C@@H]2O[C@](O)(C[C@@H](O)C[C@@H](O)[C@H](O)CC[C@@H](O)C[C@@H](O)CC(=O)O[C@H]1C)C[C@H](O)[C@H]2C(=O)O` [AMPHOTERICIN B], for which, in series [1], the zone of inhibition at 10 µg/mL turned out to be 16 mm.
`CO[C@@H]1C=C[C@@H](N(O)c2ccc(Br)cn2)CC1` (racemic): the values for the MIC90 against Micrococcus luteus [2], against Enterococcus faecalis [6] and with Staphylococcus aureus [10] were 4 µM (≈ 1.2 µg/mL), greater than 128 µM and greater than 128 µM, respectively. Also, the “diameter of the inhibition zone (DIZ)” value is listed as “<=10 mm” in the series with Bacillus subtilis [3]; 16 mm in the series on Enterococcus faecalis [4]; 12 mm with Staphylococcus aureus [5]; 16 mm in the series on Enterococcus faecalis [7]; “<=10 mm” in series [8]; “<=10 mm” in the series on Escherichia coli [9]. In addition, the “diameter of the inhibition zone (DIZ)” value with Escherichia coli [11] is reported as “<=10 mm”; with Pseudomonas aeruginosa [12] it was “<=10 mm”; in the series with Mycolicibacterium vaccae [13] it was 11 mm; in the series on Staphylococcus aureus [14], 11 mm; in the series on Pseudomonas aeruginosa [15] it was “<=10 mm”; in the series on Micrococcus luteus [16], 34 mm. Moreover, the Activity entry in the series on HeLa, in the series with PC-3 and in the series on MCF7 was “Non-toxic” each time.
On to `C=C(C)C(C)N(O)c1cccc(C)n1` (racemic), for which the MIC90 with Micrococcus luteus [2] was 4 µM (≈ 0.769 µg/mL); against Enterococcus faecalis [6], greater than 128 µM; in the series on Staphylococcus aureus [10] it was greater than 128 µM. The “diameter of the inhibition zone (DIZ)” value is “<=10 mm” in the series on Bacillus subtilis [3]; 16 mm with Enterococcus faecalis [4]; 12 mm in the series with Staphylococcus aureus [5]; 15 mm in the series with Enterococcus faecalis [7]; “<=10 mm” in series [8]; “<=10 mm” in the series on Escherichia coli [9]. Moreover, the “diameter of the inhibition zone (DIZ)” value is given as “<=10 mm” in the series on Escherichia coli [11]; “<=10 mm” with Pseudomonas aeruginosa [12]; 16 mm with Mycolicibacterium vaccae [13]; 11 mm with Staphylococcus aureus [14]; “<=10 mm” in the series with Pseudomonas aeruginosa [15]; 48 mm in the series on Micrococcus luteus [16]. The Activity entry with HeLa, with PC-3 and in the series on MCF7 was “Non-toxic” each time.
Take `C=C(C)C(CC/C(C)=C/CO)N(O)c1ccccn1` (racemic): the values for the MIC90 in the series on Micrococcus luteus [2], against Enterococcus faecalis [6] and with Staphylococcus aureus [10] were 8 µM (≈ 2.1 µg/mL), greater than 128 µM and 64 µM (≈ 16.8 µg/mL), respectively. The “diameter of the inhibition zone (DIZ)” value in the series on Bacillus subtilis [3] was 11 mm; with Enterococcus faecalis [4], 16 mm; with Staphylococcus aureus [5], 19 mm; with Enterococcus faecalis [7], 20 mm; in [8] it was “<=10 mm”; with Escherichia coli [9] it was “<=10 mm”. Moreover, the “diameter of the inhibition zone (DIZ)” value in the series on Escherichia coli [11] was “<=10 mm”; in the series with Pseudomonas aeruginosa [12] it was “<=10 mm”; with Mycolicibacterium vaccae [13] it was 16 mm; in the series with Staphylococcus aureus [14] it was 16 mm; in the series with Pseudomonas aeruginosa [15], “<=10 mm”; with Micrococcus luteus [16] it was 35 mm. Further, the Activity result with HeLa, in the series with PC-3 and with MCF7 was “Non-toxic” each time.
Consider `O=C(O)c1cn(C2CC2)c2cc(N3CCNCC3)c(F)cc2c1=O` [CIPROFLOXACIN], for which the MIC90 with Enterococcus faecalis [6] was determined as 2 µM (≈ 0.663 µg/mL); with Staphylococcus aureus [10], 0.5 µM (≈ 0.166 µg/mL). In addition, the zone of inhibition at 5 µg/mL in the series on Enterococcus faecalis [17] is 16 mm; in the series with Staphylococcus aureus [18], 11 mm; in the series with Bacillus subtilis [19], no less than 21 mm; with Escherichia coli [20] it was no less than 21 mm; in the series with Mycolicibacterium vaccae [21] it was no less than 21 mm; in the series with Pseudomonas aeruginosa [22], no less than 21 mm. Further, the zone of inhibition at 5 µg/mL is no less than 21 mm in the series on Pseudomonas aeruginosa [23]; 16 mm in the series with Enterococcus faecalis [24]; no less than 21 mm with Staphylococcus aureus [25]; no less than 21 mm in the series on Escherichia coli [26]; no more than 10 mm in the series on Micrococcus luteus [27].
In the case of `c1ccc(CNc2ccccn2)cc1`, the MIC90 against Micrococcus luteus [2], against Enterococcus faecalis [6] and against Staphylococcus aureus [10] was greater than 128 µM each time. Further, the “diameter of the inhibition zone (DIZ)” value with Staphylococcus aureus [5], in the series on Enterococcus faecalis [7] and in the series with Micrococcus luteus [16] was 0 mm throughout. Besides, the Activity entry in the series with HeLa, in the series on PC-3 and in the series with MCF7 was “Non-toxic” in each case.
Consider `CCCCCCN(O)c1ccccn1`, for which the MIC90 was 128 µM (≈ 24.9 µg/mL) against Micrococcus luteus [2], greater than 128 µM in the series on Enterococcus faecalis [6] and greater than 128 µM with Staphylococcus aureus [10]. The “diameter of the inhibition zone (DIZ)” value in the series with Staphylococcus aureus [5] amounted to 17 mm; in the series with Enterococcus faecalis [7], 16 mm; in the series with Micrococcus luteus [16] it was 15 mm. Moreover, the Activity result in the series on HeLa, with PC-3 and with MCF7 was “Non-toxic” in each case.

In general, MIC90 refers to an inhibitory concentration at the 90% level, which refers to growth in some studies and to a panel of isolates in others. A high value points to weaker potency.
